In ChEMBL document CHEMBL1131206, “Synthesis, anticonvulsant activity, and structure-activity relationships of sodium channel blocking 3-aminopyrroles” (J Med Chem, 1998):

Experiments:
[1] = Partition coefficient (logP); type: physicochemical; conditions: octanol/water
[2] = test system: Mus musculus; experiment: Minimal motor impairment activity by Rotarod test in mice following i.p. administration.; type: functional; conditions: ip
How it was run: (§1)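 Rotorod neurotoxicity test in male albino CF No. 1 mice dosed ip, run at the time of peak effect. Impairment was defined as failure to keep equilibrium for 60 s in each of three trials on the rotating rod. With groups of at least eight mice across various doses, the median motor-impairing dose and its 95% confidence interval were calculated.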

[3] = test system: Rattus norvegicus; experiment: Minimal motor impairment activity by Rotarod test in rat following p.o. administration.; type: functional; conditions: po
How it was run: (§2)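 Minimal motor impairment in male Sprague–Dawley rats (100 g) after oral dosing was judged at the time of peak effect. The criterion was overt ataxia, abnormal gait and stance, and/or loss of placing response and muscle tone. Groups had at least eight rats across various doses, and the median impairing dose with its 95% confidence interval was calculated.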

[4] = test system: Mus musculus; experiment: Anticonvulsant activity (ED50) was measured by maximal electroshock seizure test in mice by ip administration; No effective response; type: functional, organism-based
How it was run: (§3)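 Male albino CF No. 1 mice (18–25 g) were dosed ip and tested by maximal electroshock at the previously determined time of peak effect. Groups of at least eight mice received various doses until at least two points fell between 0% and 100% protection. ED50 and its 95% confidence interval were calculated. Single-dose entries give protection percentage at the indicated dose.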

[5] = test system: Rattus norvegicus; experiment: Anticonvulsant activity was measured by maximal electroshock seizure test in rat by po administration at 50 mg/kg; type: functional
How it was run: (§4)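 Maximal electroshock test in male albino Sprague–Dawley rats (100 g) after oral dosing, run at the previously determined time of peak effect. At least eight rats per group received various doses until at least two points lay between 0% and 100% protection. ED50 with 95% confidence interval was calculated. Single-dose entries report percent protection at that dose.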

[6] = test system: Rattus norvegicus; experiment: Anticonvulsant activity was measured by maximal electroshock seizure test in rat by po administration; type: functional; how it was run: as §4
[7] = test system: Mus musculus; experiment: Anticonvulsant activity was measured by maximal electroshock seizure test in mice by ip administration; type: functional; how it was run: as §3
[8] = test system: Rattus norvegicus; experiment: Minimal motor impairment activity of the compound was measured by […] in rat by po administration; No effective response; type: functional, organism-based; how it was run: as §2
[9] = test system: Mus musculus; experiment: Anticonvulsant activity was measured by maximal electroshock seizure test in mice by ip administration; No effective response; type: functional, organism-based; how it was run: as §3
[10] = test system: Mus musculus; experiment: Minimal motor impairment activity of the compound was measured by Rotarod test in mice by ip administration; No effective response; type: functional, organism-based; how it was run: as §1
[11] = test system: Rattus norvegicus; experiment: Anticonvulsant activity was measured by maximal electroshock seizure test in rat by po administration; No effective response; type: functional, organism-based; how it was run: as §4
[12] = test system: Mus musculus; experiment: Anticonvulsant activity was measured by maximal electroshock seizure test in mice by ip administration at 100 mg/kg dose; type: functional; conditions: route intraperitoneal; how it was run: as §3
[13] = test system: Rattus norvegicus; experiment: Anticonvulsant activity was measured by maximal electroshock seizure test in rat by po administration at 50 mg/kg dose; type: functional; how it was run: as §4
[14] = test system: Mus musculus; experiment: Anticonvulsant activity was measured by maximal electroshock seizure test in mice by ip administration at 30 mg/kg; type: functional; conditions: route intraperitoneal; how it was run: as §3
[15] = test system: Rattus norvegicus; experiment: Anticonvulsant activity (ED50) was measured by maximal electroshock seizure test in rat by po administration; No effective response; type: functional, organism-based; how it was run: as §4
[16] = test system: Rattus norvegicus; experiment: Anticonvulsant activity in corneal kindled rats was determined when 75 mg/kg was administered orally; type: functional; conditions: route oral
How it was run: (§5)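 Corneally kindled male Sprague–Dawley rats (100 g), stimulated daily via corneal electrodes (8 mA, 60 Hz, 4 s) until 10 consecutive stage 5 seizures. Drug was dosed orally at 0.04 mL/10 g body weight. Seizure severity was scored after dosing, with abolition of the generalized stage 4/5 seizure (clonus, rearing and falling) as the endpoint.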

[17] = test system: Rattus norvegicus; experiment: Anticonvulsant activity in corneal kindled rats was determined when 25 mg/kg was administered orally; type: functional; conditions: route oral; how it was run: as §5
[18] = test system: Rattus norvegicus; experiment: Anticonvulsant activity in corneal kindled rats was determined when 100 mg/kg was administered orally; type: functional; conditions: route oral; how it was run: as §5
[19] = test system: Rattus norvegicus; experiment: Anticonvulsant activity in corneal kindled rats was determined when 50 mg/kg was administered orally; type: functional; conditions: route oral; how it was run: as §5
[20] = test system: Rattus norvegicus; experiment: Anticonvulsant activity was measured by maximal electroshock seizure test in rat by po administration at 25 mg/kg; type: functional; how it was run: as §4
[21] = test system: Mus musculus; experiment: Anticonvulsant activity was measured by maximal electroshock seizure test in mice by ip administration at 100 mg/kg; type: functional; conditions: route intraperitoneal; how it was run: as §3
[22] = test system: Mus musculus; experiment: Minimal motor impairment activity was measured by Rotarod test in mice by ip administration; type: functional; how it was run: as §1
[23] = test system: Rattus norvegicus; experiment: Minimal motor impairment activity was measured by Rotarod test in rat by po administration; type: functional; how it was run: as §2
[24] = test system: Rattus norvegicus; experiment: Anticonvulsant activity was measured by maximal electroshock seizure test in rat by po administration at 30 mg/kg; type: functional; how it was run: as §4
[25] = test system: Rattus norvegicus; experiment: Anticonvulsant activity in corneal kindled rats was determined when 40 mg/kg was administered orally; type: functional; conditions: route oral
How it was run: (§6)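 Male Sprague–Dawley rats were kindled by daily corneal stimulation (8 mA, 60 Hz, 4 s) until they reached 10 consecutive stage 5 seizures (rearing and falling with clonus). The drug was then given orally, and seizure score was recorded as mean ± variation. Abolition of the generalized stage 4–5 seizure served as the endpoint.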

[26] = test system: Rattus norvegicus; experiment: Anticonvulsant activity in corneal kindled rats was determined when 10 mg/kg was administered orally; type: functional; conditions: route oral; how it was run: as §6
[27] = test system: Rattus norvegicus; experiment: Anticonvulsant activity in corneal kindled rats was determined when 20 mg/kg was administered orally; type: functional; conditions: route oral; how it was run: as §6
[28] = test system: Rattus norvegicus; experiment: Anticonvulsant activity in corneal kindled rats was determined when 80 mg/kg was administered orally; type: functional; conditions: route oral; how it was run: as §6

## CCCNC(=O)c1[nH]cc(-c2ccc(Cl)cc2)c1N1CCOCC1
[1]
  logP: 4.2

## CN1CCN(C(=O)c2[nH]cc(-c3ccc(Cl)cc3)c2N2CCOCC2)CC1
[2]
  ED50: > 300 mg/kg
[3]
  ED50: > 50 mg/kg
[4]
  ED50: No effective response
[5]
  Protection: 50%
[1]
  logP: 3.3

## Cn1cc(-c2ccc(Cl)cc2)c(N2CCOCC2)c1C(=O)O
[1]
  logP: 2.3

## Clc1ccc(-c2c[nH]cc2N2CCOCC2)cc1
[2]
  ED50: 115 mg/kg
[6]
  ED50: 17.7 mg/kg
[3]
  ED50: > 200 mg/kg
[7]
  ED50: 62.1 mg/kg
[1]
  logP: 3.2

## Clc1ccc(-c2cnoc2N2CCOCC2)cc1
[8]
  ED50: No effective response
[9]
  ED50: No effective response
[10]
  ED50: No effective response
[11]
  ED50: No effective response

## O=C(c1[nH]cc(-c2ccc(Cl)cc2)c1N1CCOCC1)N1CCOCC1
[1]
  logP: 3.1

## COC(=O)c1[nH]cc(-c2ccc(Cl)cc2)c1N1CCN(c2ccccc2)CC1
[2]
  ED50: > 500 mg/kg
[6]
  ED50: 12.5 mg/kg
[3]
  ED50: > 500 mg/kg
[7]
  ED50: 175 mg/kg
[1]
  logP: 4.4

## COC(=O)c1c(N2CCOCC2)c(-c2ccc(Cl)cc2)cn1C(C)=O
[2]
  ED50: 35.4 mg/kg
[6]
  ED50: 13.6 mg/kg
[3]
  ED50: > 250 mg/kg
[7]
  ED50: 33.1 mg/kg
[1]
  logP: 3.5

## N#Cc1[nH]cc(-c2ccc(Cl)cc2)c1N1CCOCC1
[12]
  Protection: 30%
[2]
  ED50: > 300 mg/kg
[3]
  ED50: > 50 mg/kg
[13]
  Protection: 100%
[1]
  logP: 3.5

## CCOC(=O)c1[nH]cc(-c2ccc(Cl)cc2)c1N1CCOCC1
[2]
  ED50: 158 mg/kg
[6]
  ED50: 7.9 mg/kg
[3]
  ED50: > 500 mg/kg
[7]
  ED50: 49.9 mg/kg
[1]
  logP: 3.9

## CC(C)COC(=O)c1[nH]cc(-c2ccc(Cl)cc2)c1N1CCOCC1
[8]
  ED50: No effective response
[9]
  ED50: No effective response
[10]
  ED50: No effective response
[11]
  ED50: No effective response

## NC(=O)c1[nH]cc(-c2ccc(Cl)cc2)c1N1CCOCC1
[2]
  ED50: > 500 mg/kg
[3]
  ED50: > 50 mg/kg
[7]
  ED50: 65 mg/kg
[1]
  logP: 2.4

## COC(=O)c1[nH]cc(-c2ccc(Cl)cc2)c1N(C)CCN(C)C
[2]
  ED50: < 30 mg/kg
[3]
  ED50: > 50 mg/kg
[5]
  Protection: 100%
[14]
  Protection: 100%
[1]
  logP: 3.3

## COCCNC(=O)c1[nH]cc(-c2ccc(Cl)cc2)c1N1CCOCC1
[1]
  logP: 3.3

## CCN1C(=O)c2c(N3CCOCC3)c(-c3ccc(Cl)cc3)cn2C1=O
[8]
  ED50: No effective response
[9]
  ED50: No effective response
[10]
  ED50: No effective response
[11]
  ED50: No effective response

## COC(=O)c1c(N2CCOCC2)c(-c2ccc(Cl)cc2)cn1C(=O)c1ccccc1
[2]
  ED50: 175 mg/kg
[6]
  ED50: 14 mg/kg
[3]
  ED50: > 500 mg/kg
[7]
  ED50: 43.7 mg/kg
[1]
  logP: 5.5

## Cn1cc(-c2ccc(Cl)cc2)c(N2CCOCC2)c1
[1]
  logP: 4.2

## CCS(=O)(=O)n1cc(-c2ccc(Cl)cc2)c(N2CCOCC2)c1C(=O)OC
[8]
  ED50: No effective response
[10]
  ED50: No effective response
[4]
  ED50: No effective response
[1]
  logP: 4.2
[15]
  ED50: No effective response

## COC(=O)c1[nH]cc(-c2ccc(Br)cc2)c1N1CCOCC1
[16]
  Seizure score: 1.7
[2]
  ED50: 166 mg/kg
[6]
  ED50: 2.5 mg/kg
[17]
  Seizure score: 4.3
[18]
  Seizure score: 1.9
[3]
  ED50: > 500 mg/kg
[7]
  ED50: 27.8 mg/kg
[19]
  Seizure score: 3.7
[1]
  logP: 3.8

## COC(=O)c1[nH]cc(-c2ccc(Cl)cc2)c1N1CCOCC1
[2]
  ED50: 56.4 mg/kg
[6]
  ED50: 11.4 mg/kg
[3]
  ED50: > 500 mg/kg
[7]
  ED50: 58.1 mg/kg
[1]
  logP: 3.5

## O=C(O)c1[nH]cc(-c2ccc(Cl)cc2)c1N1CCOCC1
[20]
  Protection: 75%
[2]
  ED50: > 300 mg/kg
[3]
  ED50: > 25 mg/kg
[1]
  logP: 1.8

## COC(=O)c1c(N2CCOCC2)c(-c2ccc(Cl)cc2)cn1C(=O)N1CCOCC1
[1]
  logP: 3.1

## COC(=O)c1[nH]cc(-c2ccccc2C)c1N1CCOCC1
[21]
  Protection: 60%
[2]
  ED50: > 100 mg/kg
[3]
  ED50: > 50 mg/kg
[5]
  Protection: 50%
[1]
  logP: 2.8

## CN(C)C(=O)c1[nH]cc(-c2ccc(Cl)cc2)c1N1CCOCC1
[1]
  logP: 3.1

## CC(=O)c1[nH]cc(-c2ccc(Cl)cc2)c1N1CCOCC1
[2]
  ED50: 335 mg/kg
[6]
  ED50: 10.6 mg/kg
[3]
  ED50: > 100 mg/kg
[7]
  ED50: 72.6 mg/kg

## C=CCNC(=O)c1[nH]cc(-c2ccc(Cl)cc2)c1N1CCOCC1
[1]
  logP: 3.7

## COC(=O)c1[nH]cc(-c2cccc(Br)c2)c1N1CCOCC1
[21]
  Protection: 100%
[22]
  ED50: > 300 mg/kg
[23]
  ED50: > 50 mg/kg
[5]
  Protection: 75%

## CCOC(=O)c1[nH]cc(-c2ccc(Cl)cc2)c1N1CCN(C)CC1
[2]
  ED50: < 25 mg/kg
[3]
  ED50: < 25 mg/kg
[24]
  Protection: 100%
[14]
  Protection: 100%

## Clc1ccc(-c2c[nH]nc2N2CCOCC2)cc1
[2]
  ED50: 300 mg/kg
[3]
  ED50: > 50 mg/kg
[7]
  ED50: 47 mg/kg
[5]
  Protection: 100%

## COC(=O)CCc1c(N2CCOCC2)c(-c2ccc(Cl)cc2)cn1C
[8]
  ED50: No effective response
[9]
  ED50: No effective response
[10]
  ED50: No effective response
[11]
  ED50: No effective response

## NC(=O)N1c2ccccc2C=Cc2ccccc21 [CARBAMAZEPINE]
[25]
  Seizure score: 3.8
[2]
  ED50: 47.8 mg/kg
[26]
  Seizure score: 4.8
[6]
  ED50: 11.9 mg/kg
[3]
  ED50: 361 mg/kg
[27]
  Seizure score: 4.5
[7]
  ED50: 9.9 mg/kg
[28]
  Seizure score: 2
